pIC50: −log10 of the molar value. Activity calls are given as the source filed them. No cut-off for these calls is given here.
How the values were obtained:
A-375 [1] = assay: Induction of apoptosis in human A375 cells assessed as late apoptotic cells at 2 uM after 72 hrs by Alexa Fluor 488 Annexin/propidium iodide staining-based flow cytometric analysis (reference value: 10.22%); type: functional
A-375 [2] = assay: Induction of apoptosis in human A375 cells assessed as early apoptotic cells at 2 uM after 72 hrs by Alexa Fluor 488 Annexin/propidium iodide staining-based flow cytometric analysis (reference value: 2.07%); type: functional
SMMC-7721 = assay: Antiproliferative activity against human SMMC7721 cells after 72 hrs CCK8 assay; type: functional, cell-based; details: SMMC-7721, 72 h
Method in brief: (§1)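 Cells grown in RPMI1640 with 10% FBS, 1% penicillin/streptomycin, 37 °C, 5% CO2; log-phase cells seeded 3000–4000 per well, dosed after 12 h with a concentration series or solvent control for 72 h. CCK-8 added for 1 h, absorbance at 450 nm; IC50 from percent growth versus untreated control; mean of three experiments.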

A-375 [3] = assay: Induction of apoptosis in human A375 cells assessed as early apoptotic cells at 8 uM after 72 hrs by Alexa Fluor 488 Annexin/propidium iodide staining-based flow cytometric analysis (reference value: 2.07%); type: functional
A-375 [4] = assay: Induction of apoptosis in human A375 cells assessed as necrotic cells at 2 uM after 72 hrs by Alexa Fluor 488 Annexin/propidium iodide staining-based flow cytometric analysis (reference value: 1.64%); type: functional
NCI-H460 = assay: Antiproliferative activity against human H460 cells after 72 hrs CCK8 assay; type: functional, cell-based; details: NCI-H460, 72 h; method in brief: as §1
A-375 [5] = assay: Cell cycle arrest in human A375 cells assessed as accumulation at G2/M phase at 8 uM after 72 hrs by propidium iodide/RNase staining based flow cytometric analysis relative to control; type: functional
Method in brief: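 A375 cells (1.6 × 10^5 per well) plated 12 h, then treated with compound or DMSO for 72 h. Cells fixed overnight in 70% ethanol in phosphate buffer at –20 °C, stained 30 min at room temperature with RNase:PI (1:9). DNA content read by flow cytometry.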

A-375 [6] = assay: Induction of apoptosis in human A375 cells assessed as necrotic cells at 16 uM after 72 hrs by Alexa Fluor 488 Annexin/propidium iodide staining-based flow cytometric analysis (reference value: 1.64%); type: functional
A-375 [7] = assay: Induction of apoptosis in human A375 cells assessed as late apoptotic cells at 16 uM after 72 hrs by Alexa Fluor 488 Annexin/propidium iodide staining-based flow cytometric analysis (reference value: 10.22%); type: functional
A-375 [8] = assay: Induction of apoptosis in human A375 cells assessed as viable cells at 2 uM after 72 hrs by Alexa Fluor 488 Annexin/propidium iodide staining-based flow cytometric analysis (reference value: 86.07%); type: functional; details: A-375, 72 h, read-out: Activity
[9] = Induction of DNA damage in human A375 cells assessed as phosphorylation of H2AX at Ser139 residues at 16 uM after 48 hrs relative to control; type: functional
Method in brief: (§2)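 A375 cells seeded 7000 per well, treated next day for 48 h. Whole-cell γH2AX (Ser139) immunoassay read by absorbance, normalised to cell number and expressed as percent of untreated control; mean ± SD, n = 3; t-test.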

A-375 [10] = assay: Induction of apoptosis in human A375 cells assessed as late apoptotic cells at 8 uM after 72 hrs by Alexa Fluor 488 Annexin/propidium iodide staining-based flow cytometric analysis (reference value: 10.22%); type: functional
A-375 [11] = assay: Induction of apoptosis in human A375 cells assessed as necrotic cells at 8 uM after 72 hrs by Alexa Fluor 488 Annexin/propidium iodide staining-based flow cytometric analysis (reference value: 1.64%); type: functional
NCI-H1299 = assay: Antiproliferative activity against human H1299 cells after 72 hrs CCK8 assay; type: functional, cell-based; details: NCI-H1299, 72 h
A-375 [12] = assay: Induction of apoptosis in human A375 cells assessed as viable cells at 8 uM after 72 hrs by Alexa Fluor 488 Annexin/propidium iodide staining-based flow cytometric analysis (reference value: 86.07%); type: functional; details: A-375, 72 h, read-out: Activity
[13] = Induction of DNA damage in human A375 cells assessed as phosphorylation of H2AX at Ser139 residues at 8 uM after 48 hrs relative to control; type: functional; method in brief: as §2
A-375 [14] = assay: Induction of apoptosis in human A375 cells assessed as early apoptotic cells at 16 uM after 72 hrs by Alexa Fluor 488 Annexin/propidium iodide staining-based flow cytometric analysis (reference value: 2.07%); type: functional
A-375 [15] = assay: Induction of apoptosis in human A375 cells assessed as viable cells at 16 uM after 72 hrs by Alexa Fluor 488 Annexin/propidium iodide staining-based flow cytometric analysis (reference value: 86.07%); type: functional; details: A-375, 72 h, read-out: Activity
Histone deacetylase 8 = target: T1, Histone deacetylase 8 (Homo sapiens, UniProt Q9BY41); assay: Inhibition of recombinant human HDAC8 using FLUOR DE LYS as substrate after 1 hr by fluorescence assay
T1 sequence (Q9BY41 whole entry): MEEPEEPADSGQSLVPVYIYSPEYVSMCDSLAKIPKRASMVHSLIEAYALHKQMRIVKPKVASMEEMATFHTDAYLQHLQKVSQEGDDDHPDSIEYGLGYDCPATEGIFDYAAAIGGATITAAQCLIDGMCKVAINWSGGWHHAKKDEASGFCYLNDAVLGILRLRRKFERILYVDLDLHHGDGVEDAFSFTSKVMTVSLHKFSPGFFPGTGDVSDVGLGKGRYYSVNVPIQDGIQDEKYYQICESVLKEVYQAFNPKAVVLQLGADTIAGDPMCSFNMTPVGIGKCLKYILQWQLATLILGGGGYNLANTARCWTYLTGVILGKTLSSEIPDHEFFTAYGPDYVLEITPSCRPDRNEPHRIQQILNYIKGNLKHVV
Method in brief: (§3)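 Each isoform kit run with the enzyme preincubated with a concentration series of inhibitor, and substrate added after 5 min equilibration at 37 °C. Reaction ran 1 h at 37 °C, was stopped with developer for 10 min at 25 °C, and fluorescence was read at ex 360/em 460 nm. Activity taken as percent of control; IC50 by regression of dose–inhibition data.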

[16] = target: Histone deacetylase (Homo sapiens) (UniProt Q13547+O15379+Q9UBN7+Q92769+Q9UQL6+Q8WUI4+Q9BY41+Q96DB2+P56524+Q9UKV0+Q969S8); assay: Inhibition of HDAC in human HeLa cell nuclear extracts at 0.1 to 10000 uM using FLUOR DE LYS-Green as substrate after 1 hr by fluorescence assay; type: protein assay
Method in brief: (§4)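 Enzyme preincubated with a concentration series of inhibitor; Fluor de Lys-Green substrate equilibrated at 37 °C for 5 min, then added to start the reaction. Incubated 1 h at 37 °C, stopped with developer for 10 min at 25 °C, fluorescence read at ex 360/em 460 nm. Activity taken as percent of control; IC50 by regression of dose–inhibition data.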

Histone deacetylase 2 = Histone deacetylase 2 (Homo sapiens, UniProt Q92769); assay: Inhibition of recombinant human HDAC2 using FLUOR DE LYS-Green as substrate after 1 hr by fluorescence assay; method in brief: as §4
HepG2 = assay: Antiproliferative activity against human HepG2 cells after 72 hrs CCK8 assay; type: functional, cell-based; details: HepG2, 72 h
A-375 [17] = assay: Antiproliferative activity against human A375 cells after 72 hrs CCK8 assay; type: functional, cell-based; details: A-375, 72 h
A-375 [18] = assay: Induction of apoptosis in human A375 cells after 72 hrs by Alexa Fluor 488 Annexin/propidium iodide staining-based flow cytometric analysis; type: functional, cell-based
[19] = target: Histone deacetylase 3/NCoR1 (Homo sapiens, UniProt O15379); assay: Inhibition of recombinant human HDAC3/NCOR1 using FLUOR DE LYS SIRT1 deacetylase substrate after 1 hr by fluorescence assay; type: protein-complex assay; method in brief: as §3
[20] = target: T2, Protein deacetylase HDAC6 (Homo sapiens, UniProt Q9UBN7); assay: Inhibition of recombinant human HDAC6 using FLUOR DE LYS SIRT1, deacetylase as substrate after 1 hr by fluorescence assay; method in brief: as §3
T2 sequence (Q9UBN7 whole entry): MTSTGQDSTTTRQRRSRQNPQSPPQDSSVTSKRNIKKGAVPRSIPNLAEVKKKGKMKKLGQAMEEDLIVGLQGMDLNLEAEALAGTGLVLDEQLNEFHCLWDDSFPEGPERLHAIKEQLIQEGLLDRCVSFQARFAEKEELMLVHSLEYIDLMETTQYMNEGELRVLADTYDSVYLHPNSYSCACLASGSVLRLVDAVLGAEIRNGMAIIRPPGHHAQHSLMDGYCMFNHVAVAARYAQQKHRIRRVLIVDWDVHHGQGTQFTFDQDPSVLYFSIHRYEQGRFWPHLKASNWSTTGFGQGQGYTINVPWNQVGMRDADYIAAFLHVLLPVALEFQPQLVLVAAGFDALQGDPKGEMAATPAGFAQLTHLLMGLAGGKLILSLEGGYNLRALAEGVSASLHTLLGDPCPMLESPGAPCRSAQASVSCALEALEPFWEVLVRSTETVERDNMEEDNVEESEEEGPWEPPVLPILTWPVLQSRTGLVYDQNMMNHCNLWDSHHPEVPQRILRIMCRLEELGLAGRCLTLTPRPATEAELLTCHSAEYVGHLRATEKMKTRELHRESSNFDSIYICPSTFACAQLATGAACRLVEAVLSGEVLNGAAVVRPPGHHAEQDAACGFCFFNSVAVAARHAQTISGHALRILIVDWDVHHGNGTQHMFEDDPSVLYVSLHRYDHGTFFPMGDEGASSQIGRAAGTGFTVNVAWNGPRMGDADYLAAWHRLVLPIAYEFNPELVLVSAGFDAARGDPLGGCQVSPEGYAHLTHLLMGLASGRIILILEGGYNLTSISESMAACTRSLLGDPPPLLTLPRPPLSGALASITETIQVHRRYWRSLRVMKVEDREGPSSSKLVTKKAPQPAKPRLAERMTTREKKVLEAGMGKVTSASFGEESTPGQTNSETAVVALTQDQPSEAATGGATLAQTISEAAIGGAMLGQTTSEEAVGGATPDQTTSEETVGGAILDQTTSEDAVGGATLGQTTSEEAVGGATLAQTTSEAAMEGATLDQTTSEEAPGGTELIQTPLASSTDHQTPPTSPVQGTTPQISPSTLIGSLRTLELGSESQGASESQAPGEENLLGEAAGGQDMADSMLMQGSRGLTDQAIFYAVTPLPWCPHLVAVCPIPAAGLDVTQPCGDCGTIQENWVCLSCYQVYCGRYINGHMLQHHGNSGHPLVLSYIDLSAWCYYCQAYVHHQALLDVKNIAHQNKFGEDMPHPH

Histone deacetylase 1 = Histone deacetylase 1 (Homo sapiens, UniProt Q13547); assay: Inhibition of recombinant human HDAC1 using FLUOR DE LYS SIRT1 deacetylase substrate after 1 hr by fluorescence assay; method in brief: as §3
A549 = assay: Antiproliferative activity against human A549 cells after 72 hrs CCK8 assay; type: functional, cell-based; details: A549, 72 h
A-375 [21] = assay: Anticlonogenic activity against human A375 cells after 7 days by crystal violet staining based assay; type: functional, cell-based
Method in brief: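 A375 cells seeded at 3000 per well, treated after 24 h with compound or DMSO; after 7 days colonies fixed in 3.7% formaldehyde and stained with 0.1% crystal violet.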

Sequence of Histone deacetylase 3/NCoR1 (O15379 whole entry): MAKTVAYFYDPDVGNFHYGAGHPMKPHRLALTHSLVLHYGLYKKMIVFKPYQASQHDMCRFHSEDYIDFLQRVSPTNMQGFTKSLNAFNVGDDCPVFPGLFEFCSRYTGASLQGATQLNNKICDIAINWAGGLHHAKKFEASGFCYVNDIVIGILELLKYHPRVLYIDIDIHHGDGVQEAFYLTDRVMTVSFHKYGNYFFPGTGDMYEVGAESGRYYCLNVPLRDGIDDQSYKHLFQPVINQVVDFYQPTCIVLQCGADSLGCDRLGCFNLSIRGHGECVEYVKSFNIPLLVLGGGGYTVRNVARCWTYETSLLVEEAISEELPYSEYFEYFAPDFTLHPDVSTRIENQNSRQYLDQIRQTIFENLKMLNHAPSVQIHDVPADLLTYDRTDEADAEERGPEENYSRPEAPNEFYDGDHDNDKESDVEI
Sequence of Histone deacetylase 3/NCoR1 (O75376 whole entry, further chain): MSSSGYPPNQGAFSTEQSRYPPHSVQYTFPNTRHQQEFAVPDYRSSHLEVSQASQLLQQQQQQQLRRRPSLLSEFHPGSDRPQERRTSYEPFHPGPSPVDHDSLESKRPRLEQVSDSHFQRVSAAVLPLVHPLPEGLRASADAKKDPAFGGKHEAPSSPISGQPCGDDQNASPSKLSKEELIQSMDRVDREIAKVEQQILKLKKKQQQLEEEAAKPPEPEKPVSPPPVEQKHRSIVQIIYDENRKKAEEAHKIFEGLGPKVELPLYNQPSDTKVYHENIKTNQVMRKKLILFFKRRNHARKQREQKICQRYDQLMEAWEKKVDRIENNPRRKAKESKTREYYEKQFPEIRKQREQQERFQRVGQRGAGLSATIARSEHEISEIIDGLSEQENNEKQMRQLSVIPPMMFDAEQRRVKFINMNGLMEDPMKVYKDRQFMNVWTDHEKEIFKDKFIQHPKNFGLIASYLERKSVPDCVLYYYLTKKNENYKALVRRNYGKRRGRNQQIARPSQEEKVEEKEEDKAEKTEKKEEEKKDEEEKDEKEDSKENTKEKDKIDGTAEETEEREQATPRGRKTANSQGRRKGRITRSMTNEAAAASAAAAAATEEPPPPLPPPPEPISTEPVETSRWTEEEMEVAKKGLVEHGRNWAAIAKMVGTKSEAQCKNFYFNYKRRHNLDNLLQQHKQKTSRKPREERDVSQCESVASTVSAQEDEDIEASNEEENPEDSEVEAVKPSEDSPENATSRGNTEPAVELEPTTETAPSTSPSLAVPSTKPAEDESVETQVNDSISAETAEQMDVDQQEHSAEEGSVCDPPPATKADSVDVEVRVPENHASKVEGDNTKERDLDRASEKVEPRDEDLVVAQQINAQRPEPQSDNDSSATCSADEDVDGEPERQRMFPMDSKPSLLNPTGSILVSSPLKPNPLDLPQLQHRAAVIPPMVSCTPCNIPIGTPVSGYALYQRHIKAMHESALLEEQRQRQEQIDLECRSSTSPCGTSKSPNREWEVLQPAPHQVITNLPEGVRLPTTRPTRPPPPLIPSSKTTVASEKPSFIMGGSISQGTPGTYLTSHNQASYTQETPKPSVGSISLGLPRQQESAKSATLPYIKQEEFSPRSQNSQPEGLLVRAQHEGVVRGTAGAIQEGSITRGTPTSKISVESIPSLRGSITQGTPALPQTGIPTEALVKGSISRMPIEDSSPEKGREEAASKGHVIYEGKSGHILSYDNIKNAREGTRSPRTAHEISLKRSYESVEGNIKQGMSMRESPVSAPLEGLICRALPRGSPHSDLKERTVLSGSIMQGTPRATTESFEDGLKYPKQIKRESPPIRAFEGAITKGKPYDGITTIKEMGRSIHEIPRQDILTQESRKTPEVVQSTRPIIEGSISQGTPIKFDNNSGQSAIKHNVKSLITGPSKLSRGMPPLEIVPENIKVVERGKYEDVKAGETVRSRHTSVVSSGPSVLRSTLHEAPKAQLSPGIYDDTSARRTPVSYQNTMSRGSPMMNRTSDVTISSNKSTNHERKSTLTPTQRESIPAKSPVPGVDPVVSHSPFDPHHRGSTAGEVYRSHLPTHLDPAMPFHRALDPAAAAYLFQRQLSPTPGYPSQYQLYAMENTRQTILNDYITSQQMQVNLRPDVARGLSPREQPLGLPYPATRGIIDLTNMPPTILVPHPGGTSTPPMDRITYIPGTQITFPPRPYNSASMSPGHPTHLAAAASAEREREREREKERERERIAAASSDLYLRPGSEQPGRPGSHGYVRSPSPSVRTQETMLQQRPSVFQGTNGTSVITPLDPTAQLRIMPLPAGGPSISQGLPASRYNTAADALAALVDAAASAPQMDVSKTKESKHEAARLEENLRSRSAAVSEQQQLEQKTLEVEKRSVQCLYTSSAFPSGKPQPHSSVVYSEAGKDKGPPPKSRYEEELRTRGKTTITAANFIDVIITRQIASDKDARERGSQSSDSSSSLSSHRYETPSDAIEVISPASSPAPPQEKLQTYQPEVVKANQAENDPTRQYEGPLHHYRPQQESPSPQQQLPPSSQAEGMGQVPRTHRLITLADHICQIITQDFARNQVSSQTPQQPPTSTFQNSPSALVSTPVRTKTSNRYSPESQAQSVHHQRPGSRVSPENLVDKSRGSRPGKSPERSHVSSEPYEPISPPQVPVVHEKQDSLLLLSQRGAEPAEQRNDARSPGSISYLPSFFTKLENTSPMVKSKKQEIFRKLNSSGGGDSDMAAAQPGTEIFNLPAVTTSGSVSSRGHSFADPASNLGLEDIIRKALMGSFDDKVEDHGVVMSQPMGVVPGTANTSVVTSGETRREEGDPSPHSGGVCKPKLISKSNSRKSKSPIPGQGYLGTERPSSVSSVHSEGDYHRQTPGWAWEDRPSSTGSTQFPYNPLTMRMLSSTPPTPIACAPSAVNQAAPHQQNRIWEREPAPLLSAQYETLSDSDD
Sequence of Histone deacetylase 1 (Q13547 whole entry): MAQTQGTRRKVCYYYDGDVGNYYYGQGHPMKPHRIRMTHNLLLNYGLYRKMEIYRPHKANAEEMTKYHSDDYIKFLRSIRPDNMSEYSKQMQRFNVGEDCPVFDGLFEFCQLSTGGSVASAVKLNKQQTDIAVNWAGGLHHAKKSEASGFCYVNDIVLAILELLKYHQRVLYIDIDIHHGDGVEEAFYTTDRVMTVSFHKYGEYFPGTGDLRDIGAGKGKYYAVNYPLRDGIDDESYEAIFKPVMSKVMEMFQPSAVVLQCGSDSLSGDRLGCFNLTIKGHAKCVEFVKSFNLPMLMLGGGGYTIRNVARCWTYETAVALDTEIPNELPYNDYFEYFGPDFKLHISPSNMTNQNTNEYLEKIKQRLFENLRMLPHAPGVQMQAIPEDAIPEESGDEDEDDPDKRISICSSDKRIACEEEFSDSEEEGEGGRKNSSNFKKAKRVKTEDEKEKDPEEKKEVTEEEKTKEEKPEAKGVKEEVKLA
Sequence of Histone deacetylase 2 (Q92769 whole entry): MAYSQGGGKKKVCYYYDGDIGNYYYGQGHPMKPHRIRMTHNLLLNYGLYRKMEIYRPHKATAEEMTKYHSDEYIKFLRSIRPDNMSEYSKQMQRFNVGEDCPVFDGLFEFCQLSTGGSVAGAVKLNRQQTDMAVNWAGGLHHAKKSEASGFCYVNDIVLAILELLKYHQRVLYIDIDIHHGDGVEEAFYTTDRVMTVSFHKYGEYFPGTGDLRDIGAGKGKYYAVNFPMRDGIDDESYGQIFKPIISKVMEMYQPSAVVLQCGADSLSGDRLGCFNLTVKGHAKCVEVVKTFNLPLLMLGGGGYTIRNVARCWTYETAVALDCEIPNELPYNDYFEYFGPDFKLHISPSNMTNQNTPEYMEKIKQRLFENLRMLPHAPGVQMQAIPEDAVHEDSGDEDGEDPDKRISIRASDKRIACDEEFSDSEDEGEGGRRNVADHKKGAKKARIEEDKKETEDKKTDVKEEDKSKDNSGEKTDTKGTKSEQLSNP

Compound | Activity (A-375 [1]) [%] | Activity (A-375 [2]) [%] | pIC50 (SMMC-7721) | Activity (A-375 [3]) [%] | Activity (A-375 [4]) [%] | pIC50 (NCI-H460) | Activity (A-375 [5]) [%] | Activity (A-375 [6]) [%] | Activity (A-375 [7]) [%] | viability at 2 µM (A-375 [8]) [%] | Activity [9] [%] | Activity (A-375 [10]) [%] | Activity (A-375 [11]) [%] | pIC50 (NCI-H1299) | viability at 8 µM (A-375 [12]) [%] | Activity [13] [%] | Activity (A-375 [14]) [%] | viability at 16 µM (A-375 [15]) [%] | further results
O=C(O)CCCc1ccc(N(CCCl)CCCl)cc1 [CHLORAMBUCIL] | 6.95 | 1.62 | 3.79 | 2.11 | 1.36 | 4.54 | 47.6 | 6.44 | 18.21 | 90.1 | 128.6 | 8.41 | 2.34 | 3.93 | 87.1 | 128.9 | 4.21 | 71.1 | 
CC(=O)Nc1ccc(C(=O)Nc2ccccc2N)cc1 [TACEDINALINE] | 11.03 | 9.54 | 4.77 | 19.04 | 1.04 | 5.01 | 10.8 | 1.01 | 26.71 | 78.4 | 118.8 | 9.09 | 0.71 |  | 70.4 | 104.5 | 36.31 | 36 | 
Nc1ccccc1NC(=O)CCCc1ccc(N(CCCl)CCCl)cc1 | 11.63 | 5.76 | 5.40 | 7.39 | 2.77 | 5.51 | 79.2 | 3.78 | 48.69 | 79.8 | 213.3 | 42.54 | 12.05 | 5.26 | 38 | 159 | 12.31 | 35.2 | pIC50 (Histone deacetylase 8): 4.12; inhibition [16]: Active; pIC50 (Histone deacetylase 2): 4.48; pIC50 (HepG2): 4.85; pIC50 (A-375 [17]): 5.21; Activity (A-375 [18]): Dose-dependent effect; pIC50 [19]: 5.02; pIC50 [20]: < 3.80; pIC50 (Histone deacetylase 1): < 3.80; pIC50 (A549): 5.21; Activity (A-375 [21]): Dose-dependent effect
